“And” between values parts separate entries of the source, which are not always exact repeats. Identical values can stand only once. Among all 24,000 compounds or so, fewer than 10 were called active. A selection follows. Unmarked numbers belong to inactive results. No stated cut-off is given here; in the data, active means caspase activation above about 5.9%; inconclusive means no clear call, values can overlap the other calls; inactive means below about 2.2%.

The assay is described as follows: Bcl2-A1 antagonists releasing BIM, apoptosis – cell-based, luminescence, HTS, two replicates, primary screen (AID 2465). The note with it: MEF A1-2A-BIM cells, caspase-Glo luminescence, 3 h; hits give high values; percent of clofoctol response, DMSO zero; concentration not given here. The essentials:
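Material: mouse embryonic fibroblasts co-expressing A1 and BIM (A1-2A-BIM), primed for A1 dependence / Quantity: 2500 cells/well / Buffer or medium: RPMI-1640 growth medium with 10% FBS / Doses: 50 nL compound per well, pinned / Schedule: 3 h compound exposure at 37 °C / Signal: Caspase-Glo luminescence (DEVD substrate) / Measure: Caspase-3/7 activation, seen as rise in luminescence signal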
As to `COc1ccc(S(=O)(=O)Nc2ccc3c(c2)C(=O)N([C@@H](C)CO)C[C@H](C)[C@H](CN(C)S(=O)(=O)c2c(C)noc2C)OCCCC[C@@H](C)O3)cc1`, the caspase activation is 0.0111%.

Consider `C[C@@H]1CCCCO[C@@H](CN(C)C(=O)NC2CCCCC2)[C@H](C)CN([C@H](C)CO)C(=O)c2cc(NC(=O)c3ccccc3)ccc2O1`, for which the caspase activation is 0.223%.

In the case of `C[C@H]1CN([C@@H](C)CO)C(=O)c2cccc(NS(=O)(=O)c3ccc(Cl)cc3)c2O[C@@H]1CN(C)Cc1ccc(Oc2ccccc2)cc1`, the caspase activation is 1%.

With `C[C@H](CO)N1C[C@H](C)[C@H](CN(C)Cc2ccc(C(=O)O)cc2)Oc2ccc(NS(=O)(=O)c3cn(C)cn3)cc2CC1=O`, the caspase activation is -0.00308%.

With `C[C@@H]1CN([C@H](C)CO)C(=O)Cc2cc(NC(=O)c3ccncc3)ccc2O[C@H]1CN(C)S(=O)(=O)c1cccs1`, the caspase activation is 0.361%.

Regarding `COc1ccc(CN(C)C[C@@H]2OCCCC[C@@H](C)Oc3ccc(NS(=O)(=O)c4ccc(C)cc4)cc3C(=O)N([C@@H](C)CO)C[C@H]2C)cc1`, the caspase activation was 0.1%.

Take `Cc1noc(C)c1S(=O)(=O)Nc1ccc2c(c1)C(=O)N([C@H](C)CO)C[C@H](C)[C@H](CN(C)C(=O)NC1CCCCC1)OCCCC[C@H](C)O2`: the caspase activation is -1.41%.

Take `O=C(N/N=C/[C@H](O)[C@@H](O)[C@H](O)[C@H](O)CO)c1ccccc1O`: the caspase activation is -0.678%.

In the case of `C[C@H]1CCCCO[C@H](CN(C)C(=O)Nc2ccc3c(c2)OCO3)[C@@H](C)CN([C@@H](C)CO)C(=O)c2cc(NC(=O)Nc3ccccc3)ccc2O1`, the caspase activation was 0.0515%.

For the compound `C[C@H]1CN([C@@H](C)CO)C(=O)c2cccc(NC(=O)Nc3ccccc3)c2O[C@@H]1CN(C)C(=O)Nc1cccc2ccccc12`, the caspase activation was -0.864%.

As for `[N-]=[N+]=NC[C@H](Cc1ccccc1)NC(=O)Nc1ccccc1`, the caspase activation was -3.77% and 0.143%.

For the compound `COc1ccc(S(=O)(=O)Nc2ccc3c(c2)C(=O)N([C@H](C)CO)C[C@H](C)[C@@H](CN(C)Cc2ccccc2)OCCCC[C@@H](C)O3)cc1`, the caspase activation is 0.258%.

`Cc1cccc(S(=O)(=O)N(C)C[C@H]2OCc3cnnn3CCCC(=O)N([C@@H](C)CO)C[C@H]2C)c1`: the caspase activation was -0.906%.

With `COc1ccc(S(=O)(=O)Nc2ccc3c(c2)C(=O)N([C@@H](C)CO)C[C@@H](C)[C@H](CN(C)C(=O)Nc2ccc(C(F)(F)F)cc2)OCCCC[C@@H](C)O3)cc1`, the caspase activation was -0.653%.

As to `C[C@@H]1CCCCO[C@@H](CN(C)S(=O)(=O)c2ccccc2)[C@H](C)CN([C@H](C)CO)C(=O)c2cc(NC(=O)Nc3ccc4c(c3)OCO4)ccc2O1`, the caspase activation is -1.23%.

These data come from PubChem BioAssay AID2465 (Broad Institute, 2010).
